H69AR growth 86K: blocks growth of human H69AR lung tumor cells. H69AR lung tumor viability, ATP luminescence, 72 h; stronger effect = lower value. viability, % at 10 µM. actives 6% (n = 85,000);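 active = viability at or below 40%; inactive = viability above 40%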;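 note: multidrug resistant small cell line overexpressing MRP-1 efflux transporter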
HCT116 PTEN-null: PTEN-deleted cell growth suppression | HCT116 PTEN-null viability, CellTiter-Glo, 60 h; stronger effect = lower value | viability, % at 10 µM | actives 1.2% (n = 140,000) | AID 827;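 active = viability at or below a set limit, 4 SD under the median of all tested compounds, cut at about 3.7% in these data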;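 note: PTEN knockout HCT116 line with beta catenin targeted HCT116 as companion control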
HUVEC inhibit: blocks proliferation of human endothelial cells; viability, % at 10 µM (by protocol); HUVEC proliferation, CellTiter-Glo luminescence, 72 h; stronger effect = lower value; actives 1.1% (n = 86,000); AID 648;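 active = viability at or below 30%; inactive = viability above 30%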
bCat KO growth: beta-catenin-lacking colon tumor cell growth suppression. HCT116 beta-catenin knockout viability, CellTiter-Glo, 60 h; stronger effect = lower value. viability, % at 10 µM. AID 818. actives 1.5% (n = 140,000);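 active = viability at or under a set limit, the compound median less 4 SD, cut at about 6% in these data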
Lung fibro prol: blocks proliferation of human lung fibroblasts; actives 1.1% (n = 85,000); LL 47 human lung fibroblast viability, ATP luminescence; stronger effect = lower value; AID 719; viability, % at 10 µM;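 active = viability at or below 50% in the single dose screen; inactive = viability above 50%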;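 note: compound exposure lasted 72 h before the ATP readout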
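Test system: LL 47 human lung fibroblasts; Quantity: 1,150 cells/well; Buffer or medium: IMEM plus 15% FBS; Dosing: tenfold compound dosing solution, DMSO at 0.1%; Timing: overnight cell rest, 72 h compound treatment at 37 °C; Detection: ATP-based CellTiter-Glo luminescent readout; Read-out basis: viability percentage against median untreated-cell control; Controls: cell-only wells, no compound.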
Of the large screens only hits and unclear results are named; the others gave an inactive call. Only a selection was taken, and hits are over-represented in it overall.

Cc1c(NC(=S)NC(=O)C2CCCCC2)c(=O)n(-c2ccccc2)n1C	none (no result: H69AR growth 86K, HUVEC inhibit, Lung fibro prol)
Oc1c(C(Nc2ccccn2)c2ccccn2)ccc2cccnc12 (centres undefined)	H69AR growth 86K 6.4, HCT116 PTEN-null 2.5, bCat KO growth 3.0, Lung fibro prol 5.0
Cc1sc2nc(CN3CCCC3)nc(N3CCN(S(=O)(=O)c4cccs4)CC3)c2c1C	HUVEC inhibit 6.4
O=C(NCc1cccnc1)/C(=C\c1ccc(-c2cccc(Cl)c2)o1)S(=O)(=O)c1ccccc1	HCT116 PTEN-null 1.7, bCat KO growth 1.7 (no result: H69AR growth 86K, HUVEC inhibit, Lung fibro prol)
CSc1nnc2c3c4c(sc3nc(-n3nc(C)cc3C)n12)COC(C)(C)C4	none
O=C(Nc1ccc(C(F)(F)F)cc1)c1cccnc1N1CCOCC1	H69AR growth 86K 39
COc1cc2ccc(=O)oc2c(O)c1OCC=C(C)C	H69AR growth 86K 37
COc1cc(C)c(Cl)cc1S(=O)(=O)n1cnc(C)c1	none
CC1OC23CCCCC2C(C#N)(C(=N)O3)C1(C#N)C#N (centres undefined)	none
CCOc1ccccc1C1CC(=O)NC(SCC(=O)Nc2nccs2)=C1C#N (centres undefined)	none (no result: H69AR growth 86K, HUVEC inhibit, Lung fibro prol)
COC(=O)c1nn(-c2ccc(OC)cc2)c(=O)cc1Oc1cccc(Cl)c1	none (no result: H69AR growth 86K, HUVEC inhibit, Lung fibro prol)
COc1cccc(/C=N\NC(=O)c2sc(N)nc2C)c1OC	none (no result: H69AR growth 86K, HUVEC inhibit, Lung fibro prol)
O=C(COC(=O)COc1ccc(Cl)cc1)Nc1ccc(F)c([N+](=O)[O-])c1	none (no result: H69AR growth 86K, HUVEC inhibit, Lung fibro prol)
CC(=O)Nc1ccc2nc(-c3ccc(Br)o3)[nH]c2c1	none (no result: H69AR growth 86K, HUVEC inhibit, Lung fibro prol)
COc1ccc(-c2cc(-c3cc(F)ccc3O)[nH]n2)cc1OC	none
c1ccc(-c2nc(N3CCCCCC3)nc(-n3ccnc3)n2)cc1	H69AR growth 86K 0.9
Cc1ccc(C(=O)NCCSc2c(C)[nH]c3ccccc23)cc1[N+](=O)[O-]	none (no result: H69AR growth 86K, HUVEC inhibit, Lung fibro prol)
Cc1nn(CC(=O)NCc2cccc3ccccc23)c(=O)c2ccccc12	none
COc1ccc(C2=Nn3c(nnc3-c3ccccn3)SC2)cc1	H69AR growth 86K 24
Cc1cc(NCCC(C)C)n2nc(C)c(-c3ccccc3)c2n1	H69AR growth 86K 13
O=C(Nc1nc2c(s1)CN(Cc1ccccc1)CC2)c1cccc(S(=O)(=O)N2CCc3ccccc32)c1	none
O=C(COc1ccc(-c2nnco2)cc1)N1CCN(S(=O)(=O)c2ccc3ccccc3c2)CC1	H69AR growth 86K 35.9
COc1cc2nc(CN(C)Cc3nc4ccccc4c(=O)[nH]3)[nH]c(=O)c2cc1OC	none (no result: H69AR growth 86K, HUVEC inhibit, Lung fibro prol)
CN1CCN(c2ccc(NC(=O)c3cccc(OCc4ccccc4)c3)cc2)CC1	H69AR growth 86K 32, HUVEC inhibit 3.5, bCat KO growth 2.6
O=C(c1ccco1)N1CCN(C(=O)c2cc(-c3ccccn3)nc3ccc(Cl)cc23)CC1	H69AR growth 86K 38.4
Cc1cccc(NC(c2ccc(C)s2)c2ccc3ccc(C)nc3c2O)n1 (centres undefined)	HCT116 PTEN-null 1.7, bCat KO growth 2.4 (no result: H69AR growth 86K, HUVEC inhibit, Lung fibro prol)
CN(C)CCCNC(=O)c1ccc(-c2nc(-c3ccc(Cl)cc3)cs2)cc1	HCT116 PTEN-null 1.5, bCat KO growth 1.3 (no result: H69AR growth 86K, HUVEC inhibit, Lung fibro prol)
CN1CCc2nc3sc(C(=O)C45CC6CC(CC(C6)C4)C5)c(N)c3cc2C1	HCT116 PTEN-null 0.6, bCat KO growth 3.5 (no result: H69AR growth 86K, HUVEC inhibit, Lung fibro prol)
COCc1cc(C)nc(N2CCc3ccccc32)c1C#N	H69AR growth 86K 31
CCCCNC(=O)CNC(=S)N(CCCN1CCOCC1)Cc1cccs1	none (no result: H69AR growth 86K, HUVEC inhibit, Lung fibro prol)
COC(=O)C(C(=O)OC)C(C[N+](=O)[O-])c1ccc(OC)c(OC)c1 (centres undefined)	none (no result: H69AR growth 86K, HUVEC inhibit, Lung fibro prol)
CC(=O)c1sc(NC(=O)C(C)(C)C)nc1C	none
COc1ccc2cc3cc(C(=O)Nc4ccccc4N4CCN(C)CC4)oc3nc2c1	H69AR growth 86K 29, HCT116 PTEN-null 1.5, HUVEC inhibit 3.6, bCat KO growth 2.1, Lung fibro prol 28
Cc1c(NC(=O)CSc2nc3ccccc3n2C)c(=O)n(-c2ccccc2)n1C	none
COC(=O)c1ccc2nc(C)c(C)nc2c1	none (no result: H69AR growth 86K, HUVEC inhibit, Lung fibro prol)
CCNc1ccc(Br)cc(C(=O)/C=C/c2c(Cl)cccc2Cl)c1=O	H69AR growth 86K 2.0, HCT116 PTEN-null 1.5, HUVEC inhibit 7.9, bCat KO growth 3.5
CC(C)CCNC(=O)c1cnn2c(C(F)(F)F)cc(-c3ccco3)nc12	none
CCOC(=O)/C(=C\c1ccc([N+](=O)[O-])o1)NC(=O)c1ccccc1	none
CCOc1cc(NC(=O)c2ccco2)c(OCC)cc1NC(=O)CCc1ccc(OC)cc1	H69AR growth 86K 33 (no result: HCT116 PTEN-null, bCat KO growth)
O=C(CCCCCn1c(=S)[nH]c2cc3c(cc2c1=O)OCO3)N1CCN(C2CCCCC2)CC1	H69AR growth 86K 2.2, HCT116 PTEN-null 2.7, Lung fibro prol 4.8
COc1ccc(C(=O)Nc2ccccc2C(=O)NC(C(=O)NCc2ccco2)C(C)C)cc1 (centres undefined)	H69AR growth 86K 1.2, HCT116 PTEN-null 2.0, bCat KO growth 1.2, Lung fibro prol 38.5
CC(=O)[C@H]1CC[C@H]2[C@@H]3CCC4=CC(=O)CC[C@]4(C)[C@H]3CC[C@]12C	H69AR growth 86K 29

Screens (PubChem BioAssay)
